The target in experiment [1] is T1, Angiotensin-converting enzyme (Rattus norvegicus) (UniProt P47820).
T1 sequence (whole entry): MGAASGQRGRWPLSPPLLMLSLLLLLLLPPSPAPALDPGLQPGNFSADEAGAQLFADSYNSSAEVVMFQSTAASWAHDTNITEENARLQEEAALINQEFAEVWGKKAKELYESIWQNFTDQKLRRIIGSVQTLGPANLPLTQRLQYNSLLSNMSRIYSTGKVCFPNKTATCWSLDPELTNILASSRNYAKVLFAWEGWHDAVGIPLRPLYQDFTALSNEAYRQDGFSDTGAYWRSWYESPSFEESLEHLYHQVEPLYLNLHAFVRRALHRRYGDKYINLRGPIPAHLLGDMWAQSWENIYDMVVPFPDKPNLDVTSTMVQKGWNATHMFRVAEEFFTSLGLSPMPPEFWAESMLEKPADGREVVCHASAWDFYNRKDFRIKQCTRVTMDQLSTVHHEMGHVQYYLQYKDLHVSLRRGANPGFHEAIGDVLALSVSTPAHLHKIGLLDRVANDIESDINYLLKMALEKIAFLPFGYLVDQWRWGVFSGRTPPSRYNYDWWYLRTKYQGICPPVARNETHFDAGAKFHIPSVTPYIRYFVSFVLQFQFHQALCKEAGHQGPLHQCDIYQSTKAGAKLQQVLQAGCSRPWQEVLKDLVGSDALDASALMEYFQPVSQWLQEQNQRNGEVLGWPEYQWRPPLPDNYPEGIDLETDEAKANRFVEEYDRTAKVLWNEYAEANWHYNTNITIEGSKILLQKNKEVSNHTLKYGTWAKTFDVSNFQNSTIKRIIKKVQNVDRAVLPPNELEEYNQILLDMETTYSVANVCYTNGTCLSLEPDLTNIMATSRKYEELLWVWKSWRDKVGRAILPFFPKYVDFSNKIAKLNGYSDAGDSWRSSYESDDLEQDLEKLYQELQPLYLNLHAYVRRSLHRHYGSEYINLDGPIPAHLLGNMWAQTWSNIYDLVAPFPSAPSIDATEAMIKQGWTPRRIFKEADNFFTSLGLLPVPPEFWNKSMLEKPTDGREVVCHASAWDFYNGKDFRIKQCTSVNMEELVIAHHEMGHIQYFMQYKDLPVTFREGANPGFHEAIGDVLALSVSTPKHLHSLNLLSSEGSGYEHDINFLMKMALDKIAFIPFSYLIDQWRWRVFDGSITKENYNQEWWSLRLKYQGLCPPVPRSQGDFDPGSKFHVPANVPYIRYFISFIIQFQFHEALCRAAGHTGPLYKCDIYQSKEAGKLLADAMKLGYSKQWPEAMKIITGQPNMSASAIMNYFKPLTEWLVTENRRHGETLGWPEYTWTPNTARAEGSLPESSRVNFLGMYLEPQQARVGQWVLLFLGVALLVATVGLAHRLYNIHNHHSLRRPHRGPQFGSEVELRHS
The experiment in a line: Compound was tested for plasma inhibition of Angiotensin I converting enzyme activity in the conscious rat. Expressed as Inhibition of AI pressor response at 1 hr at a dose of 14.5 mg/kg po. The experiment is classed as organism-based. The arrangement: dose 14.5 mg/kg. An outline of the steps:
(§1)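 Male conscious normotensive Sprague-Dawley rats (275-390 g), given femoral arterial and venous catheters under methohexital sodium (75 mg/kg ip) anesthesia. Next day, pressor responses to three angiotensin-I challenges (300 ng/kg iv) recorded by direct arterial pressure. Compound then dosed orally, and AI challenge repeated at set times. Each post-dose response compared with the mean of the three baseline responses, giving % inhibition.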

Experiment [2] deals with T1, Angiotensin-converting enzyme (Rattus norvegicus). The experiment in a line: Compound was tested for plasma inhibition of Angiotensin I converting enzyme activity in the conscious rat. Expressed as Inhibition of AI pressor response at 4 hr at a dose of 14.5 mg/kg po. The experiment is classed as organism-based. Set-up: dose 14.5 mg/kg. The gist of the method:
(§2)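 Male conscious normotensive Sprague-Dawley rats (275-390 g), prepared under methohexital sodium (75 mg/kg ip) with femoral arterial and venous catheters. The next day, pressor responses to three angiotensin-I challenges (300 ng/kg iv) were recorded. Compound was then given orally and angiotensin-I challenges were repeated at set times. Percent inhibition is relative to the mean of the three baseline responses.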

For experiment [3] the target is unchanged. In words: Compound was tested for plasma inhibition of Angiotensin I converting enzyme activity in the conscious rat. Expressed as Inhibition of AI pressor response at 2 hr at a dose of 14.5 mg/kg po. The experiment is classed as organism-based. The arrangement: dose 14.5 mg/kg. An outline of the steps: as §1
Experiment [4] shares this target. The experiment in a line: Compound was tested for plasma inhibition of Angiotensin I converting enzyme activity in the conscious rat. Expressed as Inhibition of AI pressor response at 6 hr at a dose of 14.5 mg/kg po. The experiment is classed as organism-based. The arrangement: dose 14.5 mg/kg. The gist of the method:
as §2

Experiment [5] deals with Rattus norvegicus. In words: Plasma ANF Concentration in the Conscious Rat at a dose of 11.7(po)mg/kg at 1 h. The experiment is classed as functional. An outline of the steps: (§3)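 Male Sprague-Dawley rats (275-390 g) received femoral artery and vein catheters under ketamine (150 mg/kg)/acepromazine and recovered for 24 h, tethered, before study conscious. ratANF(99-126) was infused at 450 ng/kg/min iv for 5 h. Baseline blood was drawn at 60 min into the infusion, then compound was given po.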

The target in experiment [6] is T1, Angiotensin-converting enzyme (Rattus norvegicus). In words: Compound was tested for plasma inhibition of Angiotensin I converting enzyme activity in the conscious rat. Expressed as Inhibition of AI pressor response at 1 hr at a dose of 11.7 mg/kg po. The experiment is classed as organism-based. Set-up: dose 11.7 mg/kg. The gist of the method:
as §1

For experiment [7], the system named is Rattus norvegicus. In words: Plasma ANF Concentration in the Conscious Rat at a dose of 11.7(po)mg/kg at 4 h. The experiment is classed as functional. An outline of the steps:
as §3

In experiment [8] the target is T1, Angiotensin-converting enzyme (Rattus norvegicus). The experiment in a line: Compound was tested for plasma inhibition of Angiotensin I converting enzyme activity in the conscious rat. Expressed as Inhibition of AI pressor response at 6 hr at a dose of 11.7 mg/kg po. The experiment is classed as organism-based. The arrangement: dose 11.7 mg/kg. An outline of the steps:
as §2

In experiment [9] the test system is Rattus norvegicus. In words: Plasma ANF Concentration in the Conscious Rat at a dose of 11.7(po)mg/kg at 2 h. The experiment is classed as functional. An outline of the steps: as §3
The test system of experiment [10] is Rattus norvegicus. The experiment in a line: Plasma ANF Concentration in the Conscious Rat at a dose of 11.7(po)mg/kg at 0.5 h. The experiment is classed as functional. An outline of the steps: as §3
Experiment [11] has as its target T1, Angiotensin-converting enzyme (Rattus norvegicus). The experiment in a line: Compound was tested for plasma inhibition of Angiotensin I converting enzyme activity in the conscious rat. Expressed as Inhibition of AI pressor response at 2 hr at a dose of 11.7 mg/kg po. The arrangement: dose 11.7 mg/kg. The experiment is classed as organism-based. An outline of the steps:
as §1

Experiment [12] has the same target. In words: Compound was tested for plasma inhibition of Angiotensin I converting enzyme activity in the conscious rat. Expressed as Inhibition of AI pressor response at 4 hr at a dose of 11.7 mg/kg po. The experiment is classed as organism-based. Set-up: dose 11.7 mg/kg. An outline of the steps:
as §1

Experiment [13] shares this target. The experiment in a line: Compound was tested for plasma inhibition of Angiotensin I converting enzyme activity in the conscious rat. Expressed as Inhibition of AI pressor response at 6 hr at a dose of 13.7 mg/kg po. The experiment is classed as organism-based. Set-up: dose 13.7 mg/kg. An outline of the steps:
as §2

Experiment [14] has the same target. In words: Compound was tested for plasma inhibition of Angiotensin I converting enzyme activity in the conscious rat. Expressed as Inhibition of AI pressor response at 4 hr at a dose of 13.7 mg/kg po. The experiment is classed as organism-based. Set-up: dose 13.7 mg/kg. An outline of the steps: as §2
Experiment [15] shares this target. The experiment in a line: Compound was tested for plasma inhibition of Angiotensin I converting enzyme activity in the conscious rat. Expressed as Inhibition of AI pressor response at 2 hr at a dose of 13.7 mg/kg po. The experiment is classed as organism-based. Set-up: dose 13.7 mg/kg. The gist of the method:
as §1

The target is the same in experiment [16]. The experiment in a line: Compound was tested for plasma inhibition of Angiotensin I converting enzyme activity in the conscious rat. Expressed as Inhibition of AI pressor response at 1 hr at a dose of 13.7 mg/kg po. The experiment is classed as organism-based. The arrangement: dose 13.7 mg/kg. An outline of the steps: as §1
Experiment [17] shares this target. The experiment in a line: Compound was tested for plasma inhibition of Angiotensin I converting enzyme activity in the conscious rat. Expressed as Inhibition of AI pressor response at 2 hr at a dose of 13.5 mg/kg po. The experiment is classed as organism-based. Set-up: dose 13.5 mg/kg. The gist of the method: as §1
Experiment [18] shares this target. In words: Compound was tested for plasma inhibition of Angiotensin I converting enzyme activity in the conscious rat. Expressed as Inhibition of AI pressor response at 4 hr at a dose of 13.5 mg/kg po. The experiment is classed as organism-based. The arrangement: dose 13.5 mg/kg. An outline of the steps:
as §2

For experiment [19] the target is unchanged. The experiment in a line: Compound was tested for plasma inhibition of Angiotensin I converting enzyme activity in the conscious rat. Expressed as Inhibition of AI pressor response at 1 hr at a dose of 13.5 mg/kg po. The experiment is classed as organism-based. Set-up: dose 13.5 mg/kg. An outline of the steps:
as §1

For experiment [20] the target is unchanged. The experiment in a line: Compound was tested for plasma inhibition of Angiotensin I converting enzyme activity in the conscious rat. Expressed as Inhibition of AI pressor response at 6 hr at a dose of 13.5 mg/kg po. The experiment is classed as organism-based. Set-up: dose 13.5 mg/kg. An outline of the steps: as §2
The target is the same in experiment [21]. In words: Compound was tested for plasma inhibition of Angiotensin I converting enzyme activity in the conscious rat. Expressed as Inhibition of AI pressor response at 6 hr at a dose of 12.1 mg/kg po. The experiment is classed as organism-based. Set-up: dose 12.1 mg/kg. An outline of the steps:
as §2

Experiment [22] has the same target. In words: Compound was tested for plasma inhibition of Angiotensin I converting enzyme activity in the conscious rat. Expressed as Inhibition of AI pressor response at 2 hr at a dose of 12.1 mg/kg po. Set-up: dose 12.1 mg/kg. The experiment is classed as organism-based. An outline of the steps: as §1
Experiment [23] has the same target. The experiment in a line: Compound was tested for plasma inhibition of Angiotensin I converting enzyme activity in the conscious rat. Expressed as Inhibition of AI pressor response at 1 hr at a dose of 12.1 mg/kg po. The experiment is classed as organism-based. The arrangement: dose 12.1 mg/kg. The gist of the method:
as §1

The target is the same in experiment [24]. In words: Compound was tested for plasma inhibition of Angiotensin I converting enzyme activity in the conscious rat. Expressed as Inhibition of AI pressor response at 4 hr at a dose of 12.1 mg/kg po. The experiment is classed as organism-based. Set-up: dose 12.1 mg/kg. The gist of the method:
as §1

Usually inhibition stands for the drop in the measured response relative to a control, in per cent. High values mean strong suppression, low ones little suppression. For `CCCCOC(=O)[C@H](Cc1ccc(O)cc1)NC(=O)C1(NC(=O)[C@H](SC(=O)CN2CCOCC2)C(C)C)CCCC1`, the inhibition was 57% in experiment [1], 34% in experiment [2], 53% in [3] and 12% in experiment [4].

Turning to `CCOC(=O)[C@H](Cc1ccc(OC)cc1)NC(=O)C1(NC(=O)[C@H](SC(C)=O)C(C)C)CCCC1`, the Control in the experiment on Rattus norvegicus [5] is on record as 346%; in the experiment on Rattus norvegicus [7], 251%; with Rattus norvegicus [9], 250%; in the experiment with Rattus norvegicus [10], 275%. Also, the inhibition in [6] turned out to be 73%; in experiment [8], 77%; in experiment [11], 81%; in [12], 79%.

On to `CCCCOC(=O)[C@H](Cc1ccc(O)cc1)NC(=O)C1(NC(=O)[C@H](SC(=O)C2CCCC2)C(C)C)CCCC1`, for which the inhibition worked out at 27% in experiment [13], 38% in experiment [14], 49% in experiment [15] and 57% in experiment [16].

For the compound `CCOC(=O)Oc1ccc(C[C@H](NC(=O)C2(NC(=O)[C@H](SC(C)=O)C(C)C)CCCC2)C(=O)OCC)cc1`, the inhibition in experiment [17] is 28%; in experiment [18] it was 25%; in [19], 24%; in [20], 21%.

As for `CCOC(=O)CC(=O)Oc1ccc(C[C@H](NC(=O)C2(NC(=O)[C@H](SC(C)=O)C(C)C)CCCC2)C(=O)OCC)cc1`, the inhibition in experiment [1] turned out to be 88%; in experiment [2], 82%; in [3], 78%; in experiment [4], 73%.

Regarding `CCCOC(=O)[C@H](Cc1ccc(O)cc1)NC(=O)C1(NC(=O)[C@H](SC(C)=O)C(C)C)CCCC1`, the inhibition in experiment [21] came to 19%; in experiment [22], 69%; in [23] it was 74%; in experiment [24], 37%.

The values above are taken from ChEMBL document CHEMBL1129264, “Mercaptoacyl dipeptides as orally active dual inhibitors of angiotensin-converting enzyme and neutral endopeptidase” (1996).
